The structures appear in SMILES notation. Like-named read-outs stand apart in the source and are kept apart here. A value given as a limit tells only on which side of the number the result lay.

This is an account of results in paper PMC10287037 (European journal of medicinal chemistry, 2023).

One assay relates to leukemia cell lines. As to the kind of experiment: NCI five-dose screening, leukemia subpanel. The format is cell-based, human. The following applies: for GI50: Homo sapiens, read-out: GI50 values (range over subpanel). The procedure, abridged:
(§1)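 Run by NCI. Prescreen at 10^-5 M across 60 human lines from nine tumour types: leukemia, NSCLC, colon, CNS, melanoma, ovarian, renal, prostate, breast. GI50 is the concentration inhibiting cell growth by 50%. MG_MID is the arithmetic mean GI50 over tested lines; where 50% inhibition was not reached, the highest tested concentration was used.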

Assay [1] deals with PBL not stimulated with PHA. As to the kind of experiment: Cytotoxicity in resting human PBLs. The format is cell-based. The following applies: 72 h, read-out: IC50 (compound concentration required to inhibit cell growth by 50%). A digest of the protocol:
(§2)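 Healthy-donor human PBLs; non-adherent cells at 5×10^5 cells/mL in growth medium. Proliferating cultures received PHA; resting cultures used the same density without PHA. Graded compound concentrations from 10 mM DMSO stocks. Viability by MTT after 72 h incubation. IC50 is the concentration inhibiting cell growth by 50%.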

Assay [2] has as its system VL51 (marginal zone lymphoma, MZL) cells. Description: MTT cell proliferation assay, VL51. The assay is classed as cell-based. The following applies: Homo sapiens, VL51, 72 h, bound stated.
Another assay has as its system PBL stimulated with PHA. As to the kind of experiment: Cytotoxicity in PHA-stimulated human PBLs. The format is cell-based. The following applies: 72 h, read-out: IC50 (compound concentration required to inhibit cell growth by 50%). The procedure, abridged:
as §2

Assay [3] concerns non-Hodgkin lymphoma (NHL) cells HBL1, SU-DHL-10, MINO, VL51. As to the kind of experiment: MTT cell proliferation assay, panel of four NHL cell lines. The format is cell-based, human. The following applies: for reduction in the percentage of cellular proliferation: 1 μM, 72 h incubation, towards each cell line.
For assay [4], the system named is A549, CCRF-CEM and VL51 cells. Description: Apoptosis assay. The assay is classed as cell-based, human. The following applies: 48 h incubation; annexin-V/PI. A digest of the protocol: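 A549, CCRF-CEM and VL51 cultured at 37 °C, 5% CO2; lymphoma line in RPMI-1640 with 20% FBS, pen-strep-neomycin and 1% L-glutamine. Test compound from 10 mM DMSO stock, several concentrations, 48 h. Annexin-V Fluos kit per manufacturer: annexin-V-FITC (FL1) and PI (FL3) by flow cytometry. Apoptotic % = annexin-V+ plus annexin-V/PI double-positive cells; mean ± S.E.M., three independent experiments.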

Another assay has as its system colon cancer subpanel. As to the kind of experiment: NCI five-dose screening, colon cancer subpanel. The format is cell-based, human. The following applies: for GI50: Homo sapiens. The procedure, abridged:
as §1

Assay [5] has as its system VL51 cells. As to the kind of experiment: Mitochondrial membrane potential. The assay is classed as cell-based, human. The following applies: 24 h, 0.5 and 1.0 μM, VL51, JC-1. The procedure, abridged:
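VL51 lymphoma cells were grown in RPMI-1640 with 20% FBS, pen-strep-neomycin and 1% L-glutamine at 37 °C, 5% CO2. Cells were treated 24 h with test compound diluted from a 10 mM DMSO stock. They were then labelled with JC-1 and analysed by flow cytometry in the FL1 and FL2 channels.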

The subject of a further assay is renal cancer subpanel. As to the kind of experiment: NCI five-dose screening, renal cancer subpanel. The following applies: Homo sapiens, TK-10, read-out: GI50 (range over subpanel). The format is cell-based. A digest of the protocol:
as §1

The next assay deals with prostate cell lines. As to the kind of experiment: NCI five-dose screening, prostate subpanel. The format is cell-based. The following applies: Homo sapiens, read-out: GI50 values (range over subpanel). The procedure, abridged: as §1
For assay [6], the system named is tubulin (colchicine site). Description: Inhibition of [3H]colchicine binding to tubulin. The following applies: 5 μM inhibitor; 0.5 μM tubulin, 5.0 μM [3H]colchicine.
The subject of assay [7] is VL51 cells. As to the kind of experiment: p-histone H3 staining of mitotic cells by flow cytometry. The format is cell-based, human. The following applies: 24 h. The procedure, abridged: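 VL51 lymphoma cells in RPMI-1640 with 20% FBS, penicillin-streptomycin-neomycin and 1% L-glutamine at 37 °C, 5% CO2. Seeded at 2.0×10^5 per well in 6-well plates, then treated 24 h at indicated concentrations. Harvested by centrifugation, fixed in 70% ice-cold ethanol, stained with anti-phospho-histone H3 antibody plus PI, and analysed by flow cytometry as % p-H3-positive (mitotic) cells.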
For orientation: Flow cytometry measures light scatter and fluorescence of single cells or particles in a stream.

Another assay deals with tubulin. As to the kind of experiment: Inhibition of tubulin assembly. The following applies: compared with 3d / CA-4. The format is biochemical.

Turning to `COc1ccc(Cn2cc3c(c2-c2cc(OC)c(OC)c(OC)c2)CCCc2cnoc2-3)cc1` [3u, 8-(4-Methoxybenzyl)-7-(3,4,5-trimethoxyphenyl)-4,5,6,8-tetrahydropyrrolo[3’,4’:3,4]cyclohepta[1,2-d][1,2]oxazole], the figures for the GI50 in the assay on leukemia cell lines and in the assay with colon cancer subpanel (read-out: GI50 values (range over subpanel)) were 350 to 1560 nM and 390 to 1610 nM, respectively. The entries for the “calculated MG_MID for subpanel” value with leukemia cell lines (leukemia subpanel) and with colon cancer subpanel (colon cancer subpanel) were 0.65 µM and 0.88 µM, respectively. Besides, the values for the IC50 (in assay [1]; in assay [2]; in the assay on PBL stimulated with PHA) were over 10000 nM, under 500 nM and over 10000 nM, respectively. Besides, the “reduction in the percentage of cellular proliferation” value in assay [3] was “higher than 50%”. The induction of apoptosis entry in assay [4] was “massive apoptosis in a dose-dependent manner”. For the same compound, in the assay with VL51 cells [5], the “depolarization of the mitochondrial membrane” value (“depolarization” for short) is “depolarization was extensive”.

In the case of `COc1ccc(Cn2cc3c(c2-c2cc(OC)c(OC)c(OC)c2)CCCc2cnoc2-3)cc1N` [3z, 2-Methoxy-5-((7-(3,4,5-trimethoxyphenyl)-5,6-dihydropyrrolo[3’,4’:3,4]cyclohepta[1,2-d]isoxazol-8(4H)-yl)methyl)aniline], the 50% growth inhibitory concentration (GI50) in the assay with leukemia cell lines was in the range of 300 to 650 nM; in the assay with renal cancer subpanel, 360 to 840 nM; with colon cancer subpanel (HCC 2998, read-out: GI50 (range over subpanel)) it was 380 to 560 nM; in the assay on prostate cell lines it was 430 to 840 nM. Besides, the IC50 in assay [1] is over 10000 nM; in [2], under 500 nM; with PBL stimulated with PHA, over 10000 nM; in assay [3] (Homo sapiens, 72 h, read-out: IC50 values (range over all four NHL cell lines)), 100 to 500 nM. The “reduction in the percentage of cellular proliferation” value in [3] is “higher than 50%”. Moreover, the induction of apoptosis entry in assay [4] was “massive apoptosis in a dose-dependent manner”. The “depolarization” value in the assay on VL51 cells [5] is given as “depolarization was extensive”.

For `COc1ccc(/C=C\c2cc(OC)c(OC)c(OC)c2)cc1O` [CA-4, combretastatin A-4], the “Inhibition of colchicine binding % Inhibition ± SD” value in assay [6] came to 98 ± 2%.

With `COc1ccc(Cn2cc3c(c2-c2ccccc2)CCCc2cnoc2-3)cc1` [3d, 8-(4-Methoxybenzyl)-7-phenyl-4,5,6,8-tetrahydropyrrolo[3’,4’:3,4]cyclohepta[1,2-d][1,2]oxazole], the “increase of mitotic cells (p-histone H3 positive)” value in the assay with VL51 cells [7] is listed as “did not observe a significant increase of mitotic cells”. Also, the IC50 (in assay [1]; in the assay with PBL stimulated with PHA) was over 10000 nM each time. Further, in [4], the induction of apoptosis entry is listed as “induced apoptosis to a lesser extent”. For the same compound, in the assay with VL51 cells [5], the “depolarization” value is “slight depolarization of the mitochondrial membrane”.

Take `COc1ccc(Cn2cc3c(c2-c2ccc(OC)cc2)CCCc2cnoc2-3)cc1` [3p, 8-(4-Methoxybenzyl)-7-(4-methoxyphenyl)-4,5,6,8-tetrahydropyrrolo[3’,4’:3,4]cyclohepta[1,2-d][1,2]oxazole]: the “fold less active on tubulin assembly” value in the assay with tubulin is “about 4 fold”.

One may read the GI50 as the concentration at which growth is held to half of that of the control.
